This excerpt belongs to a sample that is enriched for hits.
MKP-1 inh – inhibitors of human MKP-1 phosphatase; inhibition, %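 (compounds tested at a single concentration somewhere between 10 and 100 µM)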; 65,000 tested, 0.15% active; AID 374; P28562; recombinant MKP-1, OMFP hydrolysis fluorescence;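 active means inhibition above about 50%, limit read from the data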;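 further: 0% = DMSO max control wells and 100% = wells with enzyme stopped by NaOH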
Target sequence (P28562 whole entry, looked up): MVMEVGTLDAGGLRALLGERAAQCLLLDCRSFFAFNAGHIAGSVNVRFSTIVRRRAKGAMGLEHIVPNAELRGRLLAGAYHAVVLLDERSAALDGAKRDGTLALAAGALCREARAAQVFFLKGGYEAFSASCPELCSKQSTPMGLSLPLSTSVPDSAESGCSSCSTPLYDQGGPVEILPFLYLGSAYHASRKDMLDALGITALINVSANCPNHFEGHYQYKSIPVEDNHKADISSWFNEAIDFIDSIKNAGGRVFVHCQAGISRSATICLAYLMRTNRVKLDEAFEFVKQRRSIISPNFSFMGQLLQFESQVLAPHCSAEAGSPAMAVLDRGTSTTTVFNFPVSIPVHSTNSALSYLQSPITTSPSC
MMP-13 inhibitor – inhibitors of human MMP13; P45452; MMP-13 fTHP FRET cleavage, Mca fluorescence; inhibition, % at 4 µM; 65,000 tested, 0.07% active; AID 570;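 active means inhibition above the mean of compound-free control plate wells plus 3 SD, cut at about 14% in these data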;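 further: 0% = DMSO wells and 100% = wells with reference MMP-13 inhibitor after basal subtraction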
tolC growth inh – E. coli tolC mutant growth inhibition; E. coli BW25113 tolC mutant growth, OD615; growth inhibition, % at 10 µM (by protocol); 65,000 tested, 2.2% active; AID 573;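 active means growth inhibition at or above a cutoff equal to the mean over every tested compound plus 3 SD, cut at about 60% in these data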;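 further: growth measured after 20 h incubation at 37 °C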
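Test system: tolC-deleted E. coli BW25113 | Medium: LB with kanamycin 50 µg/mL | Compound dosing: Single concentration, 10 µM final per compound | Schedule: 37 °C, 20 h exposure | Measured by: OD at 615 nm | Evaluation: Percent growth inhibition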
Cdc25B inh – human M-phase inducer phosphatase 2 inhibition; P30305; recombinant Cdc25B, OMFP fluorescence Ex485/Em525; inhibition, %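 (compounds tested at 10 µM final in the well)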; 65,000 tested, 0.1% active; AID 368; in the data active means inhibition above about 50%
E coli WT exp – E. coli BW25113 growth inhibition, expanded screen | OD600 absorbance | growth inhibition, % at 100 µM | 98,000 tested, 0.15% active | AID 710;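 active means growth inhibition above about 50% at one test dose, limit read from the data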;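 further: growth measured after 20 h incubation at 37 °C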
HePTP inhibitor – blocks human HePTP tyrosine phosphatase; recombinant HePTP phosphatase activity, OD absorbance; inhibition, % at 20 µM; 110,000 tested, 0.64% active; in the data active means inhibition above about 50%;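 further: plate controls were vehicle for no effect and reference inhibitor for full effect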
Target sequence (P35236 whole entry, looked up): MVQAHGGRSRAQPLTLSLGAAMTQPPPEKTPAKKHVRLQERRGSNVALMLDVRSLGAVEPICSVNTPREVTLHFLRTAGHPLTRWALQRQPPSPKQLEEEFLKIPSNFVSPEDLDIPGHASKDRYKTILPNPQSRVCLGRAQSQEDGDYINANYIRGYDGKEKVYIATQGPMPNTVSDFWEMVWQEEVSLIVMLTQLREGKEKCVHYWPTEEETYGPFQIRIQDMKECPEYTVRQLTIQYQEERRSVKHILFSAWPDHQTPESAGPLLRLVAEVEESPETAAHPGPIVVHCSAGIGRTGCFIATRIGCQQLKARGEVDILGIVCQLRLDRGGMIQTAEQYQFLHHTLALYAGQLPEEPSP
An asterisk follows results filed as active; ? = inconclusive; . = not tested or not shown.

SMILES	MKP-1 inh	MMP-13 inhibitor	tolC growth inh	Cdc25B inh	E coli WT exp	HePTP inhibitor
CCc1ccccc1NC(=O)COc1ccc2ccccc2c1	.	.	.	.	.	-2.2
O=C(CC1S/C(=N\N=C\c2ccco2)NC1=O)Nc1ccc(C(=O)O)cc1 (centres undefined)	.	.	.	.	.	100.7*
Cc1n[nH]c(C)c1S(=O)(=O)N(CC(=O)Nc1ccc2c(c1)OCCO2)c1ccc(C(C)C)cc1	10.5	6.7	65.9*	0.9	-3.0	-12.7
Cc1ccc(N2C(=O)/C(=C/c3ccccc3C(=O)O)SC2=S)c(C)c1	.	.	.	.	.	-10.0
O=C(NC12CC3CC(CC(C3)C1)C2)c1ccccc1O	20.6	-19.2	62.5*	-1.2	-3.0	6.7
Cc1ccccc1Cn1nc(C)c(NC(=O)c2noc3c2CC(C(C)(C)C)CC3)c1C (centres undefined)	31.6	-4.2	74.1*	-5.3	1.0	4.0
CCOc1ccc(N(CC(=O)NCc2ccc(OC)cc2)S(=O)(=O)c2ccc(Br)cc2)cc1	.	.	.	.	.	5.7
N#Cc1c(N)oc(-c2ccccc2)c1-c1ccccc1	16.6	-1.4	7.7	-9.2	-4.0	4.7
CCNC(=O)CC1S/C(=N\N=C(/C)c2ccc([N+](=O)[O-])cc2)NC1=O (centres undefined)	.	.	.	.	.	4.1
CCOc1ccc(S(=O)(=O)N(CC(=O)N2CCc3ccccc3C2)c2ccc(C)cc2)cc1	.	.	.	.	.	-0.6
Cc1cccc(-c2noc(CN(C(=O)c3ccc4c(c3)OCO4)C(C)C)n2)c1	21.0	-0.4	12.8	-4.3	0.0	7.4
COc1ccc(S(=O)(=O)n2nc(C)c(Sc3ccc([N+](=O)[O-])cc3)c2C)cc1	.	.	.	.	.	10.6
O=C(CSc1nnc(Cc2cccs2)n1Cc1ccco1)Nc1ccc(Cl)cc1Cl	14.0	-4.5	94.7*	2.4	-24.0	5.9
CCOc1ccc(NC(=O)CC2SC(N)=NC2=O)cc1 (centres undefined)	.	.	.	.	.	-5.0
COc1ccc(NC(=O)Nc2ccc(Cc3ccncc3)cc2)cc1	.	.	.	.	.	5.1
CCOC(=O)c1ccc(N2NC(=O)/C(=C/c3cc(OC)c(O)c(OC)c3)C2=O)cc1	.	.	.	.	.	89.0*
O=C(CC1S/C(=N\N=C\c2ccco2)NC1=O)Nc1cccc(Cl)c1Cl (centres undefined)	.	.	.	.	.	8.9
COc1cc([N+](=O)[O-])ccc1N/C(N)=N\c1nc(C)cc(C)n1	.	.	.	.	.	7.4
N#Cc1nc(Cc2cccc3ccccc23)oc1NCCCn1ccnc1	-6.8	2.0	60.9*	-2.6	9.0	-6.9
CC(C)(C)c1ccc(S(=O)(=O)NNc2ccccc2)cc1	.	.	.	.	.	101.2*
O=Cc1ccc(OCc2ccc(F)cc2)cc1	.	.	.	.	.	-7.6
C/C(=N/NC(=O)CNc1ccc(C)cc1)c1ccc([N+](=O)[O-])cc1	.	.	.	.	.	4.8
Cc1cccc(NC(=O)c2cnccn2)c1	.	.	.	.	.	59.6*
O=c1/c(=C\c2cn[nH]c2-c2ccccc2)sc2nc3ccccc3n12	.	.	.	.	.	50.2*
Clc1ccc(Cn2ncc3c(N4CCCCC4)ncnc32)c(Cl)c1	-4.6	4.5	73.5*	-1.3	1.0	7.0
SMILES	MKP-1 inh	MMP-13 inhibitor	tolC growth inh	Cdc25B inh	E coli WT exp	HePTP inhibitor
c1ccc(CSc2nnc(-c3cccs3)n2Cc2ccco2)cc1	2.5	4.2	95.6*	-8.3	.	5.5
Cc1ccc(C(=O)Nc2ccc(C(N)=O)cc2)cc1[N+](=O)[O-]	.	.	.	.	.	-1.7
O=C(c1ccc(Cl)cc1)N1CCN(c2ccccn2)CC1	.	.	.	.	.	2.2
CCOC(=O)c1cnn(-c2nc3sc4c(c3c(=O)[nH]2)CCCC4)c1N	22.1	-0.7	93.5*	-7.3	.	12.5
CCc1cc2c(N3CCN(c4ccccc4)CC3)ncnc2s1	-2.9	-1.1	93.3*	-23.0	-9.0	3.3
Oc1ccc(Cl)cc1Cc1cc(Cl)ccc1O	18.7	.	100.0*	-5.1	.	.
O=C1N=c2ccccc2=C1c1sc(=O)n(-c2cccc(O)c2)c1O	.	.	.	.	.	-18.0
CCOC(=O)c1ccc(N2NC(=O)/C(=C/c3ccc(OC)c(Br)c3)C2=O)cc1	.	.	.	.	.	54.9*
Cc1ccc(S(=O)(=O)N(Cc2ccccc2)Cc2ccco2)cc1	5.7	3.0	64.1*	-2.7	15.0	-3.0
O=C(COc1ccc(Cl)cc1Cl)Nc1ccc2c(c1)oc1ccccc12	.	.	.	.	.	-2.1
C=CCS(=O)(=O)Nc1cccc2ccccc12	.	.	.	.	.	2.1
COc1cccc(OCC(=O)N(Cc2nc(-c3ccc(Cl)cc3)no2)C(C)C)c1	5.4	6.2	63.3*	-3.7	-5.0	7.0
O=C(O)c1ccc(NC(=O)c2ccc3c(c2)C(=O)N(c2ccc([N+](=O)[O-])cc2)C3=O)cc1	.	.	.	.	.	59.1*
CCc1ccc(NC(=O)c2c(-c3ccccc3)noc2C)cc1	.	.	.	.	.	-4.7
CCc1ccc2[nH]cc(C(=O)O)c(=O)c2c1	.	.	.	.	.	-2.1
CC1(C)C(=O)N(Cc2ccc([N+](=O)[O-])cc2)c2ccccc2N1C(=O)c1ccc(F)cc1	.	.	.	.	.	-4.7
Cc1cc2nc(-c3ccc(Cl)c(NC(=O)/C=C/c4ccco4)c3)oc2cc1C	.	.	.	.	.	7.5
O=C(Nc1ccc(F)cc1)N1CCC(c2nc3c(nnn3Cc3cccc(Cl)c3)c(=O)[nH]2)CC1	?	-4.2	100.0*	7.3	-1.0	8.0
O=S(=O)(Nc1ccccn1)c1ccc(-c2ccccc2)cc1	.	.	.	.	.	-4.4
COc1ccc(Cn2c(=O)sc3ccccc32)cc1	-4.2	1.3	60.9*	-13.1	4.0	2.2
CCc1c(C(=O)Nc2ncn(Cc3cccc(C)c3)n2)csc1C	-1.5	-1.1	62.4*	-21.0	9.0	7.6
COc1ccc(/C(O)=C2\C(=O)C(=O)N(CC3CCCO3)C2c2cc(OC)ccc2OC)cc1 (centres undefined)	-16.9	3.3	100.0*	-3.6	-2.0	7.0
Cc1ccc(N2C(=O)CSC23C(=O)Nc2ccccc23)cc1 (centres undefined)	5.9	-2.0	14.7	-0.2	6.0	2.3
O=C(Nc1ccc(Cl)c(C(F)(F)F)c1)c1cccc(I)c1	.	.	.	.	.	6.4
CCOc1ccc(N(CC(=O)NCc2ccc(Cl)cc2)S(=O)(=O)c2ccc(Br)cc2)cc1	.	.	.	.	.	102.8*
SMILES	MKP-1 inh	MMP-13 inhibitor	tolC growth inh	Cdc25B inh	E coli WT exp	HePTP inhibitor
CCOC(=O)C1=C(O)/C(=C/c2cc(OC)c(OC)c(OC)c2)SC1=Nc1ccc([N+](=O)[O-])cc1	.	.	.	.	.	-4.3
C=C(C)COc1ccc(-c2[nH]ncc2Oc2ccccc2OC)c(O)c1	3.7	-3.7	99.7*	-2.6	17.0	-6.6
N#Cc1c(/N=C/c2ccco2)oc(-c2ccccc2)c1-c1ccccc1	-9.7	-9.1	77.1*	-4.1	-4.0	0.1
Cc1nn(Cc2ccc(Cl)cc2)c(C)c1NC(=O)c1noc2c1CCCCC2	26.6	7.2	84.4*	-2.7	10.0	10.3
O=C(Nc1ccc(N2C(=O)C3C4c5ccccc5C(c5ccccc54)C3C2=O)cc1Cl)c1ccc(Cl)cc1Cl (centres undefined)	.	.	.	.	.	7.9
Cc1cccc(NC(=O)CSc2nnc(-c3cc(C)n(-c4ccccc4)c3C)o2)c1C	1.6	3.5	62.7*	-4.3	-26.0	15.6
Oc1c(C(Nc2ccccn2)c2ccccn2)ccc2cccnc12 (centres undefined)	22.6	-1.0	1.4	-16.8	54.0*	8.6
CN(C1=NC(=O)/C(=C\C(Cl)=C\c2ccc([N+](=O)[O-])cc2)S1)c1ccc(O)cc1	.	.	.	.	.	7.5
Cc1ccc(OCCc2c(C)n[nH]c2C)c(Cl)c1	.	.	.	.	.	104.7*
Cc1onc(-c2ccccc2)c1C(=O)N1CCN(c2ccc(Cl)cc2)CC1	.	.	.	.	.	104.2*
COC(=O)C1=C(C)N(C)C(C)=C(C(=O)OC)C1c1cccs1	.	.	.	.	.	10.1

High-throughput results from PubChem BioAssay.
